{"data": "Published values from different studies", "target": "Tyrosine-protein kinase Lck (LCK, Homo sapiens, UniProt P06239)", "note": "Lines come from different studies, so protocols differ."}
{"Structure (SMILES)": "CC#CC(=O)N1CCC[C@H]1c1nc(-c2ccc(C(=O)Nc3ccccn3)cc2)c2c(N)nccn12", "test": "enzyme activity, inhibitor", "setting": "1 µM", "measurement": "inhibition", "result": "10%"}
{"Structure (SMILES)": "C#Cc1cnc(Nc2ccc(CO)cc2)nc1Nc1ccccc1C(=O)NC", "test": "enzyme activity, inhibitor", "setting": "1 µM", "measurement": "remaining activity", "result": "2.4%"}
{"Structure (SMILES)": "C[C@H]1CC[C@H](n2c3cnccc3c3cnc(Nc4ccc5c(n4)CCN(C(=O)CO)C5)nc32)CC1", "test": "binding, competition with immobilised ligand", "setting": "1 µM", "measurement": "remaining binding", "result": "49%"}
{"Structure (SMILES)": "CNC(=O)c1ccccc1Nc1nc(Nc2ccc(CO)nc2)ncc1Cl", "test": "enzyme activity, inhibitor", "setting": "1 µM", "measurement": "remaining activity", "result": "3.38%"}
{"Structure (SMILES)": "CN1CCN(C(=O)c2ccc(NC(=O)Nc3ccc(N(C)c4ccnc(Nc5ccc(CS(C)(=O)=O)cc5)n4)cc3)cc2)CC1", "test": "binding, competition with immobilised ligand", "setting": "1 µM", "measurement": "remaining binding", "result": "85%"}
{"Structure (SMILES)": "C=CC(=O)N1CCC[C@@H](n2nc(-c3ccc(Oc4ccccc4)cc3)c3c(N)ncnc32)C1", "test": "enzyme activity, inhibitor", "setting": "1 µM", "measurement": "inhibition", "result": "99%"}
{"Structure (SMILES)": "CCCCC(=O)Nc1ccc(-c2ccc3ncn(CCC)c(=O)c3c2)cn1", "test": "binding, competition with immobilised ligand", "setting": "0.5 µM", "measurement": "remaining binding", "result": "100%"}
{"Structure (SMILES)": "C#Cc1cc(-c2cc(Nc3nc(N[C@@H](C)c4ccc(F)cn4)ncc3Cl)n[nH]2)ccc1C=O", "test": "enzyme activity, inhibitor", "setting": "0.2 µM", "measurement": "inhibition", "result": "78.9%"}
{"Structure (SMILES)": "C#Cc1cnc(Nc2ccc(CO)nc2)nc1Nc1ccccc1S(C)(=O)=NC#N (stereo not shown)", "test": "enzyme activity, inhibitor", "setting": "1 µM", "measurement": "remaining activity", "result": "12.7%"}
{"Structure (SMILES)": "C1=C/COCc2cc(ccc2OCCN2CCCC2)Nc2nccc(n2)-c2cccc(c2)COC/1", "test": "binding", "setting": "0.1 µM", "measurement": "remaining binding", "result": "53%"}
